# Measured values pooled from the literature.
# Protocols differ between the studies behind these lines.
# Cell line: HepG2
# Observed: cell growth or viability
SMILES,technique,time,IC50
Cc1ccc2nc(-c3ccc(F)cc3)n(Cc3ccccc3)c2c1,MTT,,27.2 µM
Oc1ncnc2cc(Nc3nc(-c4ccccc4)cs3)ccc12,MTT,,11.9 µM
CN(C)c1ccc(-c2nc3ccccc3[nH]2)cc1,MTT,48 h,37.5 µM
CCN(CC)CCCn1cccc1/C=N/NC(=O)Nc1cc2c(Nc3ccc(F)c(Cl)c3)ncnc2cc1OC,MTT,72 h,0.22 µM
Oc1ccc(-c2csc(Nc3ccc4c(O)ncnc4c3)n2)cc1,MTT,,14.2 µM
CC1=C(O)C(=O)C=C2C1=CC=C1[C@@]2(C)CC[C@@]2(C)[C@@H]3C[C@](C)(C(=O)OCCO)CC[C@]3(C)CC[C@]12C,MTT,48 h,0.62 µM
COc1cc2ncnc(Nc3ccc(F)c(Cl)c3)c2cc1NC(=O)N/N=C/c1cccn1CCN1CCOCC1,MTT,72 h,0.03 µM
CC1=C(O)C(=O)C=C2C1=CC=C1[C@@]2(C)CC[C@@]2(C)[C@@H]3C[C@](C)(C(=O)OCCCCCO)CC[C@]3(C)CC[C@]12C,MTT,48 h,10.1 µM
Cc1cc(=O)oc2ccc(-c3cc(-c4ccc(Br)cc4)nc(N)n3)c(O)c12,MTT,72 h,> 128 µg/mL
O=c1c(O)c(-c2ccc(O)c(O)c2)oc2cc(O)cc(O)c12,WST-1,48 h,10.1 µM
COC1=C2C[C@@H](C)C[C@H](OC)[C@H](O)[C@@H](C)/C=C(\C)[C@H](OC(N)=O)[C@@H](OC)/C=C\C=C(/C)C(=O)NC(=CC1=O)C2=O,MTT,,0.041 µM
CC(C)(C)NC(=O)NNC(=O)c1ccc(Nc2nccc(-c3ccc(Cl)cc3)n2)cc1,MTT,,4.48 µM
Cc1ccc(-c2csc(Nc3ccc4c(O)ncnc4c3)n2)cc1,MTT,,12.6 µM
COc1cc2ncnc(Nc3ccc(F)c(Cl)c3)c2cc1NC(=O)N/N=C/CN1CCCCC1,MTT,72 h,2.06 µM
Cc1cc(C)cc(NC(=O)NNC(=O)c2ccc(Nc3nccc(-c4ccccn4)n3)cc2)c1,MTT,24 h,20.3 µM
CC1(C)CC[C@]2(C(=O)O)CC[C@]3(C)C(=CC[C@@H]4[C@@]5(C)CC[C@H](O)C(C)(C)[C@@H]5CC[C@]43C)[C@@H]2C1,MTT,48 h,> 100 µM
COCCCOC(=O)[C@]1(C)CC[C@]2(C)CC[C@]3(C)C4=CC=C5C(=CC(=O)C(O)=C5C)[C@]4(C)CC[C@@]3(C)[C@@H]2C1,MTT,48 h,0.94 µM
COc1ccc(NC(=O)NNC(=O)c2cccc(Nc3nccc(-c4cccnc4)n3)c2)c(OC)c1,MTT,24 h,> 40 µM
COc1cc2c(Nc3ccc(NC(=O)c4ccccc4)cc3)ncnc2cc1OCCCN1CCOCC1,MTS,48 h,3.3 µM
Cc1ccc2nc(-c3ccc(Cl)c(Cl)c3)[nH]c2c1,MTT,48 h,56.7 µM
COC(=O)CN=c1scc(-c2ccccc2)n1-c1ccccc1,MTT,72 h,75.5 µM
COc1cc2ncnc(Nc3ccc(F)c(Cl)c3)c2cc1NC(=O)N/N=C/c1cccn1CCN1CCCC1,MTT,72 h,0.16 µM
COc1c(-c2coc3cc4c(cc3c2=O)CC(OC(C)=O)C(C)(C)O4)ccc2c1C=CC(C)(C)O2 (stereo not drawn),WST-1,72 h,124 µM
O=[N+]([O-])c1ccc(Cn2cc(Cn3c4ccccc4c4nc5ccccc5nc43)nn2)cc1,MTT,24 h,> 100 µM
C[C@H]1O[C@@H](n2cc(F)c(=O)[nH]c2=O)[C@H](O)[C@@H]1O,CCK-8,48 h,> 50 µM
Fc1ccc(-c2nc3ccccc3[nH]2)cc1,MTT,48 h,35.8 µM
Cc1cc(C)n(-c2nc(Nc3ccc(Cl)cc3)nc(-n3nc(C)cc3C)n2)n1,MTT,72 h,19.5 µM
COc1cccc2c1C(=O)c1c(O)c3c(c(O)c1C2=O)C[C@@](O)(C(=O)CO)C[C@@H]3O[C@H]1C[C@H](N)[C@H](O)[C@H](C)O1,neutral red,48 h,0.23 µg/mL
COc1cc(/C=C/C(=O)c2ccc(NC(=O)c3ccccc3CN3C(=O)c4ccccc4C3=O)cc2)cc(OC)c1OC,MTT,72 h,1.62 µM
OCc1ccc2c(c1C#Cc1ccc(O)cc1)C(c1ccc(O)cc1)(c1ccc(O)cc1)c1cc(O)ccc1-2,MTT,48 h,> 50 µM
O=C(N/N=C/CN1CCOCC1)Nc1cc2c(Nc3ccc(F)c(Cl)c3)ncnc2cc1O[C@H]1CCOC1,MTT,72 h,3.26 µM
Oc1ccc(Br)cc1-c1nc2ccccc2[nH]1,MTT,48 h,8.94 µM
Oc1ncnc2cc(Nc3nc(-c4ccc(C(F)(F)F)cc4)cs3)ccc12,MTT,,5.91 µM
Fc1cccc(Cl)c1-c1nc2ccccc2[nH]1,MTT,48 h,> 100 µM
Nc1nc(-c2ccc(NC(=O)Nc3cc(Br)cc(Br)c3)cc2)c[nH]1,XTT,24 h,47.6 µM
CC(=O)OCCOC(=O)[C@]1(C)CC[C@]2(C)CC[C@]3(C)C4=CC=C5C(=CC(=O)C(O)=C5C)[C@]4(C)CC[C@@]3(C)[C@@H]2C1,MTT,48 h,2.55 µM
Cc1ccc2c(Cl)cc(Cl)c(O)c2n1,MTT,48 h,> 100 µM
Cc1cccc(NC(=O)NNC(=O)c2ccc(Nc3nccc(-c4ccccn4)n3)cc2)c1,MTT,,23.3 µM
O=c1[nH]cc(F)c(=O)[nH]1,WST-1,48 h,21.4 µM
COc1cc2ncnc(Nc3ccc(F)c(Cl)c3)c2cc1NC(=O)N/N=C/CN1CCCC1,MTT,72 h,2.48 µM
Cc1ccc2nc(-c3cccc(O)c3)[nH]c2c1,MTT,48 h,95.3 µM
COc1ccc(-c2cc(-c3ccc4oc(=O)cc(C)c4c3O)nc(N)n2)cc1,MTT,72 h,> 128 µg/mL
Clc1ccnc2c1ccc1c(Cl)ccnc12,MTT,48 h,> 50 µM
O=[N+]([O-])c1cccc(-c2nc3ccccc3[nH]2)c1,MTT,48 h,39 µM
O=C(N/N=C/c1cccn1CCCN1CCCCC1)Nc1cc2c(Nc3ccc(F)c(Cl)c3)ncnc2cc1O[C@H]1CCOC1,MTT,72 h,0.52 µM
COC(=O)CN=c1scc(-c2ccccc2)n1-c1ccccc1C,MTT,72 h,79.2 µM
COc1cc2ncnc(Nc3ccc(F)c(Cl)c3)c2cc1NC(=O)N/N=C/c1cccn1CCCN1CCN(C)CC1,MTT,72 h,0.08 µM
c1ccc(-c2ccccn2)nc1,MTT,48 h,> 50 µM
